The species entered for data set [1] is Homo sapiens. Kind of data set: Mono layer permeability of human intestinal Caco-2 cells. The format is ADME, cell-based. Put shortly: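 Caco-2 cells at passage 93–105, seeded on polycarbonate filter inserts (0.45 μm pores) and grown 22–32 days. Drug at 1–2 mM final in HBSS with 25 mM Hepes, pH 7.4, added donor side; 37 °C, low and high stirring. Receiver sampled every 4–40 min for HPLC, under sink conditions. Pc derived from Papp across stirring rates, free of the aqueous boundary layer.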
(Caco-2 cells form a polarised layer with tight junctions and transporters.)

Data set [2] in a line: Distribution coefficient measured in Octanol/buffer (0.15 M KCl). The class given is physicochemical. The method, boiled down:
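Dual-phase titration at 25 °C: 1–2 mg sample plus 1.0 mL n-octanol in 10–15 mL water with 0.15 M KCl. Acidified to pH 2 (0.5 M HCl), then titrated with 0.5 M KOH to pH 11 under nitrogen. log P came from the pKa–pKa' shift via nonlinear regression of difference curves; log D refers to pH 7.4.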

A short description of data set [3]: Dissociation constant of the compound. The class given is physicochemical.

One may read the logD as lipophilicity at a set pH, counting ionised and neutral species. A high value points to a more lipophilic compound. For the compound `C=CCc1ccccc1OCC(O)CNC(C)C` (configuration not stated) [ALPRENOLOL], the Pc in data set [1] was determined as 242 ×10⁻⁶ cm/s. This compound also yielded a logD in data set [2] of 0.85.

By pKa is commonly meant the negative logarithm of the acid dissociation constant. Higher therefore signals a weaker acid or stronger base. As to `C=CCOc1ccccc1OCC(O)CNC(C)C` (configuration not stated) [OXPRENOLOL], in data set [1], the Pc was found to be 119.6 ×10⁻⁶ cm/s. The compound further registered a pKa in data set [3] of 9.5. Further, the pH-dependent lipophilicity (logD) in data set [2] came out at 0.08.

Turning to `CCC(=O)Nc1ccc(OCC(O)CNC(C)C)cc1` (configuration not stated), in data set [1], the Pc is 6.03 ×10⁻⁶ cm/s. For the same compound, the pKa in data set [3] was 9.5. The same compound registered a pH-dependent lipophilicity (logD) in data set [2] of -1.08.

In turn, `COCCc1ccc(OCC(O)CNC(C)C)cc1` (configuration not stated) [METOPROLOL] displayed a Pc in data set [1] of 91.9 ×10⁻⁶ cm/s. In data set [2], this compound came in with a pH-dependent lipophilicity (logD) of -0.42.

`CC(C)NCC(O)COc1cccc2[nH]ccc12` (configuration not stated) [PINDOLOL]: the Pc in data set [1] was determined as 54.7 ×10⁻⁶ cm/s. In data set [3], the pKa was 9.7. The compound also registered a logD in data set [2] of -0.55.

`O=C(NCCNCC(O)COc1ccc(CCOCCOCC2CC2)cc1)N1CCC(O)CC1` (configuration not stated) gave a Pc in data set [1] of 0.104 ×10⁻⁶ cm/s. Besides, in data set [3], the pKa was 8.5. This compound returned a logD in data set [2] of -0.1.

In the case of `CC(=O)Nc1ccc(OCC(O)CNC(C)C)cc1` (configuration not stated) [PRACTOLOL], the Pc in data set [1] is 3.46 ×10⁻⁶ cm/s. This compound registered a pKa in data set [3] of 9.5. The compound further returned a log distribution coefficient (logD) in data set [2] of -1.31.

In data set [1], `CC(C)NCC(O)COc1ccc(NC=O)cc1` (configuration not stated) yielded a Pc of 3.75 ×10⁻⁶ cm/s. In data set [3], this compound registered a pKa of 9.5. Besides, in data set [2], the pH-dependent lipophilicity (logD) was -1.56.

The values are drawn from ChEMBL document CHEMBL1131445, “Evaluation of dynamic polar molecular surface area as predictor of drug absorption: comparison with other computational and experimental predictors” (J Med Chem, 1998).
